Screens as filed in PubChem.
KCNK3 block: human KCNK3 channel inhibition, primary screen. O14649. CHO-KCNK3 thallium flux, FluxOR fluorescence; active compounds read low. B-score at 10 µM. 0.84% of 340,000 active. AID 602410;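 active means B-score under library mean minus 4 SD, starting fluorescence ratio at most library mean plus 5 SD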;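 further: more negative B-score means stronger inhibition of thallium flux through KCNK3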
KCNK9 block: inhibitors of human KCNK9 two-pore domain potassium channel | Q9NPC2 | HEK293 KCNK9, FluxOR thallium flux fluorescence; active compounds read low | B-score at 10 µM | 1.2% of 310,000 active;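 active means ratio B-score over 3 SD below the library mean, with starting fluorescence within 5 SD of its mean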;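 further: negative B-score means less thallium flux so channel inhibition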
KCNQ1 block: human KCNQ1 channel inhibition; CHO-K1 KCNQ1, FluxOR thallium flux fluorescence; active compounds read high; B-score at 10 µM; 1.3% of 310,000 active;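 active means compounds whose thallium flux B-score, printed positive for inhibition, exceeds three library SD while starting fluorescence stays within three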;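 further: channel opened by potassium depolarization with thallium stimulus after 20 min compound exposure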
KCNQ1 pot: potentiators or activators of human KCNQ1 potassium channel | 0.35% of 310,000 active | AID 2648 | P51787 | CHO-K1 KCNQ1, thallium flux FluxOR fluorescence; active compounds read high | B-score at 10 µM;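 active means fluorescence ratio B-score, a plate-corrected score, at least three library SD, with initial intensity B-score within 5 SD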
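Doses: Single concentration per compound, DMSO matched to controls | Test system: KCNQ1-transfected CHO-K1 cells | Timing: 90 min dye loading and 20 min compound exposure, both at room temperature | Measured by: Kinetic FluxOR thallium fluorescence, 10-s 1-Hz baseline, 110-s post-stimulus read | Medium: Assay buffer with matched DMSO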
hERG protect: compounds protecting human hERG from proarrhythmic drug block; 0.51% of 310,000 active; activation (rescue from dofetilide block), less the hit threshold, % at 10 µM; Q12809; CHO-hERG, FluxOR thallium flux, dofetilide IC70 present;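 active means activation above the mean of controls blocked by dofetilide plus 5 SD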;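 further: thallium influx through hERG after potassium depolarization seen as dye fluorescence rise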
Kir21 block: Kir2.1 (mouse) channel inhibition; AID 1672; HEK293-Kir2.1, FluxOR thallium flux fluorescence; active compounds read low; B-score at 10 µM; 0.85% of 310,000 active; P35561;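 active means fluorescence ratio B-score at or below minus 3 SD of library scores, with starting-brightness B-score within 2 SD, cut at about -4.2 in these data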;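 further: channel flux triggered by added potassium and thallium sulfate stimulus; B-score of peak minus minimum fluorescence over baseline after thallium stimulus; more negative B-score means stronger Kir2.1 block with less thallium influx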
Hits are given with their value; - = inactive; . = no result shown. This is a sample that favours compounds with a hit; in the whole collection about 3.7% have one here.

SMILES	KCNK3 block	KCNK9 block	KCNQ1 block	KCNQ1 pot	hERG protect	Kir21 block
O=c1c2cc(Br)ccc2nc(-c2ccccc2)n1O	-	-	-	11	17	-
Clc1ccc2c(c1)-c1nnc(Br)n1-c1ccccc1S2	-	-	-	-	-	-7.16
N=C1N(/N=C/c2ccccc2)C(=Nc2ccccc2)C(=S)N1c1ccccc1	-	-	-	-	-	-
CN(CC(=O)NCCc1ccc(F)cc1)Cc1cccs1	-	-	-	-	-	-
Cc1ccc([N+](=O)[O-])cc1N=Nc1c(-c2ccc([N+](=O)[O-])cc2)[nH]n(C(N)=S)c1=O	-	-	7	-	-	-
NNC(=O)c1n[nH]c2c1CC(C1CCCCC1)CC2 (stereo not drawn)	-	.	.	.	.	.
Cc1noc(C)c1CCC(=O)NC1CCCN(Cc2ccc(CC(C)C)cc2)C1 (stereo not drawn)	-	-	-	-	-	-
CCCCCNC(=O)C(C#N)c1nc2ccccc2nc1N1CCCC1 (stereo not drawn)	-	-	7	-	-	-
COc1ccc(C(=O)C2CCCN(C(=O)c3ccccc3C(C)=O)C2)cc1F (stereo not drawn)	-	-	-	-	-	-
CN(C(=O)CSc1nc2ccccc2c(=O)n1C)C1CCS(=O)(=O)C1 (stereo not drawn)	-	.	.	.	.	.
CC1=NN(/C(=N\c2nnc(C)s2)Nc2ccc(C(C)(C)C)cc2)[C@H](c2ccc(C)cc2)S1	-	-	8	-	-	-
CCOCCOCN(C#N)c1nc(OC)nc(N(C)C)n1	-	-	-	-	49	-
COc1ccc(-c2nn(-c3ccccc3)cc2/C=N/NC(=O)c2ccc(Br)o2)cc1	-9.64	-6.73	11	-	-	-
CN(C[C@H](Cc1ccccc1)N(C[C@H](Cc1ccccc1)N(CCC(C)(C)C)N=O)N=O)N=O	-	-	8	-	-	-
Cc1nnc(NC(=O)CN2CCN(Cc3ccc(F)cc3Cl)CC2)s1	-	-	-	-	6.3	-
CS(=O)(=O)C1=NSC2=NC(=O)/C(=C\c3cccn3-c3ccc(Cl)cc3)C(=N)N21	-	-	7	-	-	-
O=C(CCCOc1ccccc1)N1CCc2ccccc2C1	-	-	-	-	-	-
CCOC(=O)n1c(=O)n(Cc2ccc(Cl)c(Cl)c2)c2ccccc21	-	-7.4	-	-	-	-
Clc1ccc(-c2c[n+](Cc3ccc(Cl)cc3Cl)c3n2CCCCC3)cc1	-	-	7	-	-	-
C/C(N)=C(/C#N)C(=O)COC(=O)c1cc(-c2cccc3ccccc23)nc2ccccc12	-	-	6	-	-	-
Cn1ccc(C(=O)OCC(=O)Nc2ccccc2Cl)n1	-	-	-	-	-	-
CN(c1ccc(O)cc1)S(=O)(=O)c1ccc2ccccc2c1	-	-	-	-	-	-5.9
Cc1ccsc1/C=N/NC(=O)C(N)=O	-	-	-	-	4.7	-
COCCCNC(=O)C(C#N)c1nc2ccccc2nc1N1CCCC1 (stereo not drawn)	-	-	-	-	-	-
CN(C)c1ccc(NC(=O)Nc2cccc(Cl)c2)cc1	-	-	-	-	-	-
SMILES	KCNK3 block	KCNK9 block	KCNQ1 block	KCNQ1 pot	hERG protect	Kir21 block
NC(=O)CCS(=O)(=O)c1ccc(Cl)cc1	-	-	-	-	6.4	-
Cc1ccc(NC(=S)NC(=O)c2cncc(Br)c2)cc1Cl	-	-	-	-	8.8	-
COc1ccc(OC)c(-c2csc(NC(=O)CSc3ccc([N+](=O)[O-])cc3)n2)c1	-	-	7	-	-	-
Cc1cc(O)ccc1N/C=C(\C#N)c1nc2ccccc2o1	-	-	-	-	-	-
CCc1nc(SCC(=O)Nc2cc(OC)ccc2OC)c2c(C)c(C)sc2n1	-	-6.6	-	-	-	-
CCOC(=O)c1cc(C)sc1NC(=O)CSc1nnnn1C	-	-	-	-	-	-
COc1ccc(NS(=O)(=O)c2cccc(-c3n[nH]c(=S)n3Cc3ccccc3)c2)cc1	-	-	-	-	-	-
COc1ccc(S(=O)(=O)N2CCOC2CNC(=O)C(=O)NCc2ccccn2)cc1C (stereo not drawn)	-	-	-	-	-	-
CCn1cc(Br)c(C(=O)Nc2ccccc2C(=O)OC)n1	-	-6.6	-	-	-	-
COc1ccc(CN2CCCC(N3CCN(c4cccc(Cl)c4)CC3)C2)cc1OC (stereo not drawn)	-	-	-	-	-	-
CC(C)(C)c1cc(NCCCn2ccnc2)n2ncc(-c3ccc(Cl)cc3)c2n1	-	-	-	-	-	-
[O-][n+]1c2c(c3c4non(O)c4ccc31)CCCC2	-	-	6	-	-	-
CCOC(=O)[C@H]1[C@H]2COc3cc(OC)ccc3[C@@H]2N2C(=O)c3cc(OC)c(OC)cc3NC(=O)[C@@]12C	-	.	.	.	.	.
COc1ccc(-c2cc3ccccc3oc2=O)cc1NC(=O)c1ccc(Br)o1	-	-	-	-	-	-
CC(C)Oc1cccc(C(=O)C2CCCN(Cc3ccc(Oc4ncccn4)cc3)C2)c1 (stereo not drawn)	-	-	-	-	-	-
O=C(COC(=O)c1cc(=O)[nH]c2ccc(Br)cc12)c1ccccc1	-	-	-	-	-	-
O=C1OC(c2ccc3c(c2)OCO3)N(C(=O)c2ccc(Cl)c(Cl)c2)c2ccccc21 (stereo not drawn)	-	-7.52	-	-	-	-
Cc1ccc2nc(NC(=O)c3ccco3)sc2c1	-	-	-	-	-	-
CCCOc1ccc(-c2nc(OC)c3ccccc3n2)cc1	-	-6.6	-	-	-	-
O=C(COC(=O)c1cc(-c2cccs2)nn1-c1ccccc1)Nc1cccc([N+](=O)[O-])c1	-	-6.78	-	-	-	-
C=CCn1c(SCc2ccc(C(=O)O)cc2)nc2sc(C)c(C)c2c1=O	-	-	-	16	8.2	-
COc1ccc(N2CCN(C(=O)CSc3ccc([N+](=O)[O-])cc3)CC2)cc1	-	-	8	-	-	-
CN1CCc2c(sc3c2C(=O)NC(c2ccccc2)N3)C1 (stereo not drawn)	-	-	-	-	-	-
Cc1cc(N/N=C/c2c(O)ccc3ccccc23)nc(-c2ccccc2O)n1	-	-	10	-	-	-
NC(=O)c1ccccc1NC(=O)c1ccccc1Cl	-	-	-	-	-	-
Cc1cccc(NC(=O)CSCC(=O)Nc2cc(Cl)ccc2N2CCN(C)CC2)c1	-	-	-	-	-	-4.6
Cc1ccccc1-n1c(=O)c2ccccc2n(CC(=O)NCc2ccco2)c1=O	-	-	-	-	-	-
COc1ccc(CCNc2ncnc3c2oc2ccccc23)cc1OC	-	-	-	-	-	-
